Bioassay records: PubChem BioAssay, The Scripps Research Institute Molecular Screening Center
Only some compounds are listed: those with a hit (about 3.4% of all), similar ones and a draw of the others.
M1 ag: agonists of human M1 muscarinic receptor | P11229 | CHO-K1 hM1, Fluo-8 calcium fluorescence, agonist mode; 0% DMSO, 100% acetylcholine EC100 | activation, % at 3 µM | 360,000 tested, 0.33% active;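 active = activation above the run's mean compound activation plus 3 SD, cut at about 16% in these data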;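 also: peak over basal fluorescence ratio within a 140 s kinetic read after compound addition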
Target sequence (P11229 whole entry, looked up): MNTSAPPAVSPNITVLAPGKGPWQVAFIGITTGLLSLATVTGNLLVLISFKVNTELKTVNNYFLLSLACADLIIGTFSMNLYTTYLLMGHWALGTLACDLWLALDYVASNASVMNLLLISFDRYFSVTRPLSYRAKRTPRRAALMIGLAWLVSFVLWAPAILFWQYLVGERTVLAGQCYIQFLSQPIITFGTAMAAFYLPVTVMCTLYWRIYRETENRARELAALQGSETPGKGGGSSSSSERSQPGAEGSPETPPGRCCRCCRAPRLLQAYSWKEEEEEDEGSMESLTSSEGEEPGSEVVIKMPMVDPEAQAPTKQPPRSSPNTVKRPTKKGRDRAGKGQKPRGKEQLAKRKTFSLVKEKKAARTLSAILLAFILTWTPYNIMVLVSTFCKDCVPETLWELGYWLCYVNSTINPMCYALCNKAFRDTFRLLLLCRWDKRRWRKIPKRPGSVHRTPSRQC
M1 antag: antagonists of human M1 muscarinic receptor; P11229; inhibition, % at 3 µM; 360,000 tested, 1.3% active; CHO-K1 hM1, Fluo-8 calcium fluorescence, ACh EC80 antagonist;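 active = percent inhibition above its own plate's cutoff, namely the mean of that plate's compound wells plus 3 SD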;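 also: peak over basal fluorescence ratio during 140 s after agonist addition; 0% = ACh EC80 plus DMSO and 100% = DMSO alone without agonist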
M1 PAM: human CHRM1 positive allosteric modulation | CHO-K1 hM1, Fluo-8 calcium fluorescence, ACh EC20; 0% = ACh EC20, 100% = maximal ACh | activation, % at 3 µM | 360,000 tested, 0.088% active | AID 588819; in the data active = activation above about 19%, passing the limit was not always enough
TAAR1 antagonist: antagonists of human TAAR1. CHO RD-HGA16 TAAR1, Fluo-8 calcium fluorescence, antagonist. Q96RJ0. 360,000 tested, 1.5% active. inhibition, % at 3 µM;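 active = inhibition above a per-plate cutoff, the mean inhibition of test compounds on that plate plus 3 SD, cut at about 49% in these data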;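 also: 0% = DMSO plus EC80 beta-PEA response and 100% = DMSO alone without agonist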
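Test system – hTAAR1-expressing CHO RD-HGA16 cells, Gα16-coupled · Reagent – β-PEA at EC80 concentration, post-compound challenge · Compound dosing – 3 µM, single point · Timing – 140 s kinetic read after compound, 140 s after agonist · Detection – Fluo-8 intracellular calcium dye fluorescence, real-time kinetic reads · Control set – DMSO and EC80 PEA controls · Repeats – n of 1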
TAAR1 agonist: human TAAR1 agonism. Q96RJ0. CHO RD-HGA16 TAAR1, Fluo-8 calcium fluorescence; vehicle wells 0%, saturating PEA agonist 100%. activation, % at 3 µM. 360,000 tested, 0.99% active. AID 624467;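 active = activation above the mean activation of all test compounds in the run plus 3 SD, cut at about 38% in these data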
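Benchmarks: low control DMSO, high control PEA (EC100); System: CHO RD-HGA16 cells carrying human TAAR1 plus Gα16; Detection: Fluo-8 fluorescence, 5 s baseline then 140 s kinetic read; Schedule: 17-24 h plating, Fluo-8 75 min 37 °C, 30 min RT; Read-out basis: % activation from peak over basal fluorescence ratio, DMSO-to-PEA scaled.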
The depositor's hits bear a star; . = not tested or not shown.

SMILES	M1 ag	M1 antag	M1 PAM	TAAR1 antagonist	TAAR1 agonist
OC(C#CCN1CCCC1)(c1ccccc1)c1cccnc1 (stereo unspecified)	-9	99*	-28	-1	0
CCCN1C(=O)c2[nH]nc(-c3ccccc3)c2C1c1ccc(C)cc1 (stereo unspecified)	.	.	.	-26	3
Cc1sc2ncn(CC(=O)NCCc3ccccc3)c(=O)c2c1C	1	-38	6	12	42*
O=C(Nc1ccc(S(=O)(=O)N2CCOCC2)cc1)c1cc(-c2cc(Cl)ccc2O)n[nH]1	0	-7	8	56*	20
COc1ccccc1N1CCN(C(=O)c2ccc(COc3cccc4c3OC(C)(C)C4)cc2)CC1	-4	7	-5	56*	0
COC(=O)c1ccc(CN2CCN(Cc3ccccc3)C(CCO)C2)cc1 (stereo unspecified)	-10	-9	-1	-12	2
O=C(COC(=O)c1ccc(O)cc1)Nc1ccc2c(c1)OCCO2	3	-22	13	1	19
CCOCCCNC(=O)c1cc(-c2ccc(Br)s2)nc2ccccc12	-5	-9	6	2	0
CCNC(=O)O[C@@H]1C=C[C@@H](C#Cc2ccc(C(C)(C)C)cc2)O[C@@H]1COC(C)=O	.	.	.	2	0
O=C(Nc1cccc(-n2cnnn2)c1)c1cc(Cl)nc(Cl)c1	6	3	0	30	49*
O=C(COc1cccc2cccnc12)N/N=C/c1ccc(O)cc1	-1	-9	10	-1	3
CCCCn1nnnc1NCc1cccnc1	-2	-7	6	3	8
COc1cccc(-c2cc(-c3cccnc3)c(C#N)c(N)n2)c1	0	-10	1	14	3
C[C@H](CO)N1C[C@H](C)[C@@H](CN(C)CC2CCOCC2)Oc2cc(C#Cc3ccccc3F)ccc2S1(=O)=O	-6	-6	0	11	1
COc1cc(OC)c(N(C)S(=O)(=O)c2cccc(C(=O)OCC(=O)NCc3ccco3)c2)cc1Cl	-2	11	-2	51*	20
COc1ncnc2c1ncn2CCCN1CCN(c2ncccn2)CC1	-9	1	0	-16	9
CCOc1ccc(C(C)NC(=S)NCc2ccc(Cl)cc2)cc1 (stereo unspecified)	3	14	-4	21	45*
Nc1ccc2nc3c(=O)n(C4CCCCC4)c(=O)[nH]c3nc2c1	100*	29	-15	33	88*
COc1ccc(NC2=Nc3cccc4cccc2c34)cc1	19*	7	-12	8	5
Cc1ccc(-c2c(C(=O)N/N=C/c3cccs3)nnn2-c2nonc2N)cc1	18*	-21	21	.	.
CN(CCOc1ccccc1)Cc1ccccc1	-9	6	-4	.	.
Cc1cc(F)ccc1-c1cc(C(=O)NCc2ccc(C(F)(F)F)cc2)[nH]n1	32*	9	1	71*	56*
CSc1ccc(CN2CCC(C)(Oc3ccc4ccccc4c3)C2)cc1 (stereo unspecified)	-6	-8	1	-3	3
Cc1ccc(C(=O)OCC(=O)N2CCCC2)cc1	0	21*	-7	-17	-1
COc1ccccc1-c1cccc(-c2nc(C(=O)Nc3nccs3)cc3c2[C@@H](CCO)N(C(C)=O)C3)c1	.	.	.	54*	20
SMILES	M1 ag	M1 antag	M1 PAM	TAAR1 antagonist	TAAR1 agonist
O=C(O)C1=CC[C@@H](c2ccc(Cl)cc2)N(S(=O)(=O)c2ccc(Cl)cc2)[C@H]1c1cccc(Cl)c1	-2	-14	9	64*	6
CN1CCN(CCC(=O)N2c3ccccc3Sc3ccc(Cl)cc32)CC1	-7	57*	-27	-31	3
CS(=O)(=O)N(CC(=O)N1CCc2ccccc2C1)c1cccc(F)c1	-5	-13	4	-4	4
O=c1cc(CN2CCCC2)c2ccccc2o1	.	.	.	3	1
CCc1c(-c2cccc(Br)c2)ncn1CCc1ccccc1OC	.	.	.	29	28
CC1C(=O)C(C)C(c2ccccc2)N(N=O)C1c1ccccc1 (stereo unspecified)	-9	-2	-1	-36	-2
CCCC(CCC)C(=O)OC1C[C@H]2CC[C@@H](C1)[N+]2(C)C (stereo partly specified)	-7	98*	-26	-13	5
O=C(CCl)NC1(C(=O)O)CCCC1	-3	-12	6	0	1
CCCOC(c1ccccc1)(c1ccccc1)C(Oc1nc(C)cc(C)n1)C(=O)O (stereo unspecified)	-1	-16	7	-11	30
COc1ccc(C(C)=O)cc1CN1C(=O)C(C)ON=C1c1cccc(C(F)(F)F)c1 (stereo unspecified)	-5	-11	4	2	-2
O=C(N1CCN(CCO)CC1)N1c2ccccc2C=Cc2ccccc21	-6	31*	-15	-12	10
CCN(CC)CCSC(=O)C(c1ccccc1)c1ccccc1	-9	101*	-26	8	2
CC(=O)Nc1ccc(N2CCOCC2)c(S(=O)(=O)Nc2ccccc2Cl)c1	-4	-13	7	8	0
CCOC(=O)Nc1ccc2c(c1)N(C(=O)N1CCN(C)CC1)c1ccccc1S2	-5	97*	-23	-3	16
Cc1nc2c(-c3ccccc3)c(C)nn2c(C)c1CCC(=O)NCc1ccco1	-1	-9	6	-7	-3
CCc1c(-c2cccc(OC)c2)ncn1CCc1ccccc1OC	.	.	.	-11	13
CN1CCN(c2nc(-c3ccccc3)cc(C(F)(F)F)n2)CC1	-4	43*	-19	-27	13
CC(=O)N1CCCc2cc(S(=O)(=O)N3CCCC(C(=O)N4CCN(c5ccccc5)CC4)C3)ccc21 (stereo unspecified)	5	2	-6	33	11
NS(=O)(=O)c1ccc(CCNc2nn3c(-c4cccc(OC(F)(F)F)c4)cnc3s2)cc1	-3	13	-4	16	2
COc1ccc(-c2nn(-c3ccccc3)cc2C(=O)N2CCN(S(=O)(=O)c3ccccc3[N+](=O)[O-])CC2)cc1	-6	-7	7	20	15
CCN1C(=O)c2cccc3c(S(=O)(=O)N(C)C)ccc1c23	-7	10	-6	-12	1
COc1cccc(-c2cnc3c(NC(C)=O)cc(-c4ccccc4OC)cn23)c1	-4	3	-9	57*	5
Clc1ccc(Cn2ncc3c(N4CCCCC4)ncnc32)c(Cl)c1	-3	-17	-1	78*	36
O=C(NCc1ccccc1)c1sc(=S)n2c1[nH]c(=O)c1ccccc12	-1	4	1	3	44*
NC(=O)N1CCN(CCCN2c3ccccc3Sc3cc(Cl)ccc32)CC1	-8	-1	-2	-7	9
